Experimental data reported in ChEMBL document CHEMBL1121378, “Lipophilic and hydrophilic esters of 4-acetyl-2-(2-hydroxyethyl)-5,6-bis(4-chlorophenyl)-2H-pyridazin-3-one as antihypertensive agents” (1980).

Tests used:
Rattus norvegicus [1] = test: Antihypertensive activity in spontaneously hypertensive rats was measured as average blood pressure at 100 mg/kg, po after 4 hours of postdose-1; No significant lowering of blood pressure; format: functional, organism-based; parameters: dose 100 mg/kg
Method in brief: (§1)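 SHR model with two successive doses, designated dose 1 and dose 2. Group-average blood pressure in mmHg was recorded before dosing and at 4 h and 24 h after each dose. The route is oral unless marked intra-arterial or subcutaneous. A table footnote marks doses that gave no significant lowering at 4 or 24 h postdose.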

Rattus norvegicus [2] = test: Antihypertensive activity in spontaneously hypertensive rats was measured as average blood pressure at 100 mg/kg, p.o. after 24 hours of postdose-1; No significant lowering of blood pressure; format: functional, organism-based; parameters: dose 100 mg/kg; method in brief: as §1
Rattus norvegicus [3] = test: Antihypertensive activity in spontaneously hypertensive rats was measured as average blood pressure at 30 mg/kg, p.o. after 4 hours of postdose-2; format: functional; conditions: route oral; method in brief: as §1
Rattus norvegicus [4] = test: Antihypertensive activity in spontaneously hypertensive rats was measured as average blood pressure at 100 mg/kg, p.o. after 4 hours of postdose-2; format: functional; conditions: route oral; method in brief: as §1
Rattus norvegicus [5] = test: Antihypertensive activity in spontaneously hypertensive rats was measured as average blood pressure at 30 mg/kg, po before predose; format: functional; method in brief: as §1
Rattus norvegicus [6] = test: Antihypertensive activity in spontaneously hypertensive rats was measured as average blood pressure at 100 mg/kg, p.o. after 4 hours of postdose-1; format: functional; conditions: route oral; method in brief: as §1
Rattus norvegicus [7] = test: Antihypertensive activity in spontaneously hypertensive rats was measured as average blood pressure at 100 mg/kg, p.o. before predose; format: functional; conditions: route oral; method in brief: as §1
Rattus norvegicus [8] = test: Antihypertensive activity in spontaneously hypertensive rats was measured as average blood pressure at 100 mg/kg, p.o. after 24 hours of postdose-2; format: functional; conditions: route oral; method in brief: as §1
Rattus norvegicus [9] = test: Antihypertensive activity in spontaneously hypertensive rats was measured as average blood pressure at 30 mg/kg, p.o. after 24 hours of postdose-1; format: functional; conditions: route oral; method in brief: as §1
Rattus norvegicus [10] = test: Antihypertensive activity in spontaneously hypertensive rats was measured as average blood pressure at 100 mg/kg, p.o. after 24 hours of postdose-1; format: functional; conditions: route oral; method in brief: as §1
Rattus norvegicus [11] = test: Antihypertensive activity in spontaneously hypertensive rats was measured as average blood pressure at 30 mg/kg, po after 24 hours of postdose-2; format: functional; method in brief: as §1
Rattus norvegicus [12] = test: Antihypertensive activity in spontaneously hypertensive rats was measured as average blood pressure at 10 mg/kg, p.o. after 24 hours of postdose-2; format: functional; conditions: route oral; method in brief: as §1
Rattus norvegicus [13] = test: Antihypertensive activity in spontaneously hypertensive rats was measured as average blood pressure at 10 mg/kg, p.o. after 4 hours of postdose-2; format: functional; conditions: route oral; method in brief: as §1
Rattus norvegicus [14] = test: Antihypertensive activity in spontaneously hypertensive rats was measured as average blood pressure at 10 mg/kg, p.o. before predose; format: functional; conditions: route oral; method in brief: as §1
Rattus norvegicus [15] = test: Antihypertensive activity in spontaneously hypertensive rats was measured as average blood pressure at 10 mg/kg, p.o. after 4 hours of postdose-1; format: functional; conditions: route oral; method in brief: as §1
Rattus norvegicus [16] = test: Antihypertensive activity in spontaneously hypertensive rats was measured as average blood pressure at 10 mg/kg, p.o. after 24 hours of postdose-1; format: functional; conditions: route oral; method in brief: as §1
Rattus norvegicus [17] = test: Antihypertensive activity in spontaneously hypertensive rats was measured as average blood pressure at 13 mg/kg, p.o. after 24 hours of postdose-2; format: functional; conditions: route oral; method in brief: as §1
Rattus norvegicus [18] = test: Antihypertensive activity in spontaneously hypertensive rats was measured as average blood pressure at 13 mg/kg, p.o. after 4 hours of postdose-2; format: functional; conditions: route oral; method in brief: as §1
Rattus norvegicus [19] = test: Antihypertensive activity in spontaneously hypertensive rats was measured as average blood pressure at 13 mg/kg, p.o. after 4 hours of postdose-1; format: functional; conditions: route oral; method in brief: as §1
Rattus norvegicus [20] = test: Antihypertensive activity in spontaneously hypertensive rats was measured as average blood pressure at 13 mg/kg, po after 24 hours of postdose-1; format: functional; method in brief: as §1
Rattus norvegicus [21] = test: Antihypertensive activity in spontaneously hypertensive rats was measured as average blood pressure at 13 mg/kg, p.o. before predose; format: functional; conditions: route oral; method in brief: as §1
Rattus norvegicus [22] = test: Antihypertensive activity in spontaneously hypertensive rats was measured as average blood pressure at 30 mg/kg, p.o. after 4 hours of postdose-1; format: functional; conditions: route oral; method in brief: as §1
Rattus norvegicus [23] = test: Antihypertensive activity in spontaneously hypertensive rats was measured as average blood pressure at 50 mg/kg, p.o. after 24 hours of postdose-1; format: functional; conditions: route oral
Method in brief: (§2)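 Spontaneously hypertensive rats dosed orally twice. Average blood pressure (mmHg) recorded before dosing and at 4 h and 24 h after the first dose and after the second dose. Postdose values checked for significant lowering against predose.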

Rattus norvegicus [24] = test: Antihypertensive activity in spontaneously hypertensive rats was measured as average blood pressure at 50 mg/kg, p.o. before predose; format: functional; conditions: route oral; method in brief: as §2
Rattus norvegicus [25] = test: Antihypertensive activity in spontaneously hypertensive rats was measured as average blood pressure at 17 mg/kg, p.o. after 4 hours of postdose-2; format: functional; conditions: route oral; method in brief: as §1
Rattus norvegicus [26] = test: Antihypertensive activity in spontaneously hypertensive rats was measured as average blood pressure at 17 mg/kg, p.o. after 24 hours of postdose-1; format: functional; conditions: route oral; method in brief: as §1
Rattus norvegicus [27] = test: Antihypertensive activity in spontaneously hypertensive rats was measured as average blood pressure at 17 mg/kg, p.o. after 4 hours of postdose-1; format: functional; conditions: route oral; method in brief: as §1
Rattus norvegicus [28] = test: Antihypertensive activity in spontaneously hypertensive rats was measured as average blood pressure at 17 mg/kg, p.o. before predose; format: functional; conditions: route oral; method in brief: as §1
Rattus norvegicus [29] = test: Antihypertensive activity in spontaneously hypertensive rats was measured as average blood pressure at 50 mg/kg, p.o. after 4 hours of postdose-1; format: functional; conditions: route oral; method in brief: as §2
Rattus norvegicus [30] = test: Antihypertensive activity in spontaneously hypertensive rats was measured as average blood pressure at 17 mg/kg, p.o. after 24 hours of postdose-2; format: functional; conditions: route oral; method in brief: as §1
Rattus norvegicus [31] = test: Antihypertensive activity in spontaneously hypertensive rats was measured as average blood pressure at 15 mg/kg, po after 24 hours of postdose-1; No significant lowering of blood pressure; format: functional, organism-based; parameters: dose 15 mg/kg; method in brief: as §1
Rattus norvegicus [32] = test: Antihypertensive activity in spontaneously hypertensive rats was measured as average blood pressure at 15 mg/kg, p.o. after 4 hours of postdose-1; No significant lowering of blood pressure; format: functional, organism-based; parameters: dose 15 mg/kg; method in brief: as §1
Rattus norvegicus [33] = test: Antihypertensive activity in spontaneously hypertensive rats was measured as average blood pressure at 15 mg/kg, sc after 4 hours of postdose-2; format: functional; conditions: route subcutaneous; method in brief: as §1
Rattus norvegicus [34] = test: Antihypertensive activity in spontaneously hypertensive rats was measured as average blood pressure at 15 mg/kg, sc after 24 hours of postdose-1; format: functional; conditions: route subcutaneous; method in brief: as §1
Rattus norvegicus [35] = test: Antihypertensive activity in spontaneously hypertensive rats was measured as average blood pressure at 15 mg/kg, ia after 4 hours of postdose-1; format: functional; conditions: route intra-arterial; method in brief: as §1
Rattus norvegicus [36] = test: Antihypertensive activity in spontaneously hypertensive rats was measured as average blood pressure at 15 mg/kg, sc after 24 hours of postdose-2; format: functional; conditions: route subcutaneous; method in brief: as §1
Rattus norvegicus [37] = test: Antihypertensive activity in spontaneously hypertensive rats was measured as average blood pressure at 15 mg/kg, sc after 4 hours of postdose-1; format: functional; conditions: route subcutaneous; method in brief: as §1
Rattus norvegicus [38] = test: Antihypertensive activity in spontaneously hypertensive rats was measured as average blood pressure at 15 mg/kg, ia after 24 hours of postdose-1; format: functional; conditions: route intra-arterial; method in brief: as §1
Rattus norvegicus [39] = test: Antihypertensive activity in spontaneously hypertensive rats was measured as average blood pressure at 15 mg/kg, ia before predose intra arterial.; format: functional, Artery; method in brief: as §1
Rattus norvegicus [40] = test: Antihypertensive activity in spontaneously hypertensive rats was measured as average blood pressure at 15 mg/kg, sc before predose subcutaneous; format: functional; method in brief: as §1
Rattus norvegicus [41] = test: Antihypertensive activity in spontaneously hypertensive rats was measured as average blood pressure at 15 mg/kg, ia after 4 hours of postdose-2; format: functional; conditions: route intra-arterial; method in brief: as §1

## CC(=O)c1c(-c2ccc(Cl)cc2)c(-c2ccc(Cl)cc2)nn(CCOC(=O)CCNC(=O)OCc2ccccc2)c1=O
Rattus norvegicus [1]
  BP: Not significant
Rattus norvegicus [2]
  BP: Not significant

## CC(=O)OCCn1nc(-c2ccc(Cl)cc2)c(-c2ccc(Cl)cc2)c(C(C)=O)c1=O
Rattus norvegicus [3]
  BP: 140 mmHg
Rattus norvegicus [4]
  BP: 122 mmHg
Rattus norvegicus [5]
  BP: 183 mmHg
Rattus norvegicus [6]
  BP: 150 mmHg
Rattus norvegicus [7]
  BP: 182 mmHg
Rattus norvegicus [8]
  BP: 143 mmHg
Rattus norvegicus [9]
  BP: 165 mmHg
Rattus norvegicus [10]
  BP: 132 mmHg
Rattus norvegicus [11]
  BP: 152 mmHg
Rattus norvegicus [12]
  BP: 176 mmHg
Rattus norvegicus [13]
  BP: 149 mmHg
Rattus norvegicus [14]
  BP: 183 mmHg
Rattus norvegicus [15]
  BP: 162 mmHg
Rattus norvegicus [16]
  BP: 181 mmHg

## Br.CC(=O)c1c(-c2ccc(Cl)cc2)c(-c2ccc(Cl)cc2)nn(CCOC(=O)CN)c1=O
Rattus norvegicus [17]
  BP: 170 mmHg
Rattus norvegicus [18]
  BP: 145 mmHg
Rattus norvegicus [19]
  BP: 177 mmHg
Rattus norvegicus [20]
  BP: 154 mmHg
Rattus norvegicus [21]
  BP: 182 mmHg

## CC(=O)c1c(-c2ccc(Cl)cc2)c(-c2ccc(Cl)cc2)nn(CCO)c1=O
Rattus norvegicus [3]
  BP: 164 mmHg
Rattus norvegicus [4]
  BP: 174 mmHg
Rattus norvegicus [5]
  BP: 213 mmHg
Rattus norvegicus [6]
  BP: 173 mmHg
Rattus norvegicus [7]
  BP: 218 mmHg
Rattus norvegicus [8]
  BP: 193 mmHg
Rattus norvegicus [9]
  BP: 192 mmHg
Rattus norvegicus [22]
  BP: 200 mmHg
Rattus norvegicus [10]
  BP: 185 mmHg
Rattus norvegicus [11]
  BP: 206 mmHg

## Br.Br.CC(=O)c1c(-c2ccc(Cl)cc2)c(-c2ccc(Cl)cc2)nn(CCOC(=O)C(N)CCCCN)c1=O (stereo not given)
Rattus norvegicus [23]
  BP: 173 mmHg
Rattus norvegicus [24]
  BP: 231 mmHg
Rattus norvegicus [25]
  BP: 143 mmHg
Rattus norvegicus [26]
  BP: 162 mmHg
Rattus norvegicus [27]
  BP: 165 mmHg
Rattus norvegicus [28]
  BP: 189 mmHg
Rattus norvegicus [29]
  BP: 179 mmHg
Rattus norvegicus [30]
  BP: 175 mmHg

## CC(=O)c1c(-c2ccc(Cl)cc2)c(-c2ccc(Cl)cc2)nn(CCOC(=O)Cc2ccccc2)c1=O
Rattus norvegicus [3]
  BP: 146 mmHg
Rattus norvegicus [5]
  BP: 174 mmHg
Rattus norvegicus [9]
  BP: 154 mmHg
Rattus norvegicus [22]
  BP: 165 mmHg
Rattus norvegicus [11]
  BP: 127 mmHg

## CC(=O)c1c(-c2ccc(Cl)cc2)c(-c2ccc(Cl)cc2)nn(CCOC(=O)C(N)Cc2ccccc2)c1=O (stereo not given)
Rattus norvegicus [31]
  BP: Not significant
Rattus norvegicus [32]
  BP: Not significant

## CC(=O)c1c(-c2ccc(Cl)cc2)c(-c2ccc(Cl)cc2)nn(CCOC(=O)CCN)c1=O.Cl
Rattus norvegicus [17]
  BP: 209 mmHg
Rattus norvegicus [18]
  BP: 195 mmHg
Rattus norvegicus [19]
  BP: 210 mmHg
Rattus norvegicus [20]
  BP: 215 mmHg
Rattus norvegicus [21]
  BP: 215 mmHg

## C[C@](N)(Cc1ccc(O)c(O)c1)C(=O)O [METHYLDOPA]
Rattus norvegicus [4]
  BP: 155 mmHg
Rattus norvegicus [6]
  BP: 161 mmHg
Rattus norvegicus [7]
  BP: 178 mmHg
Rattus norvegicus [8]
  BP: 166 mmHg
Rattus norvegicus [10]
  BP: 174 mmHg

## CC(=O)c1c(-c2ccc(Cl)cc2)c(-c2ccc(Cl)cc2)nn(CCOC(=O)C(N)CCCCN)c1=O.Cl.Cl (stereo not given)
Rattus norvegicus [33]
  BP: 166 mmHg
Rattus norvegicus [34]
  BP: 171 mmHg
Rattus norvegicus [35]
  BP: 183 mmHg
Rattus norvegicus [36]
  BP: 185 mmHg
Rattus norvegicus [37]
  BP: 169 mmHg
Rattus norvegicus [38]
  BP: 159 mmHg
Rattus norvegicus [39]
  BP: 199 mmHg
Rattus norvegicus [40]
  BP: 181 mmHg
Rattus norvegicus [41]
  BP: 171 mmHg

## CC(=O)c1c(-c2ccc(Cl)cc2)c(-c2ccc(Cl)cc2)nn(CCOC(=O)C(C)(C)C)c1=O
Rattus norvegicus [3]
  BP: 158 mmHg
Rattus norvegicus [5]
  BP: 205 mmHg
Rattus norvegicus [9]
  BP: 202 mmHg
Rattus norvegicus [22]
  BP: 200 mmHg
Rattus norvegicus [11]
  BP: 205 mmHg
